# Experimental data published in the EternaBench riboswitch data.
# Legend:
# MS2 coat protein [1] = experiment: apparent Kd, MS2 coat protein; higher = weaker binding; RNA-MaP array
# Procedure, shortened: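 For each design, the apparent Kd is the median of binding-curve fits across its clusters. Designs measured on fewer than 10 clusters were dropped. The RNAs were transcribed from sequenced DNA templates on an Illumina sequencing chip and incubated at room temperature, with or without input ligand, with fluorescently labeled MS2 coat protein at 1.5 nM to 3 μM.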
# MS2 coat protein [2] = experiment: apparent Kd, MS2 coat protein; higher = weaker binding; RNA-MaP array; FMN 200 µM where present
# Procedure, shortened: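 Designs were transcribed by stalled E. coli RNA polymerase on Illumina sequencing-chip clusters. They were titrated with SNAP-549-labelled MS2 coat protein from 0.7 or 1.5 nM, doubling to 3 µM, without and then with constant ligand. Buffer: 100 mM Tris-HCl pH 7.5, 80 mM KCl, 4 mM MgCl2, BSA, DTT, yeast tRNA, Tween-20. Green signal was normalised to red-channel RNA signal and control-cluster median Fmax. Apparent Kd is the median of filtered per-cluster binding-curve fits.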
# [3] = designed as: ON switch for flavin mononucleotide, no ligand
# [4] = ligand present: flavin mononucleotide, designed as: ON switch for flavin mononucleotide
# [5] = designed as: OFF switch for flavin mononucleotide, no ligand
# [6] = ligand present: flavin mononucleotide, designed as: OFF switch for flavin mononucleotide
# [7] = designed as: ON switch for theophylline, no ligand
# [8] = ligand present: theophylline, designed as: ON switch for theophylline
sequence,measurement,setting,value
AAAACAUGAGGAUCACCCAUGUUGAUCAAACACCAGACCAAGAGAAGGAUCAGCACCGAGUGAUGAAAGGAUAUCUAUUAACGG,apparent Kd,MS2 coat protein [1]; [3],39.2 nM
same,apparent Kd,MS2 coat protein [1]; [4],23.8 nM
AAAGAACAAGGAUAUACAUGAGGAUCACCCAUGUCACAGAUAGUAGAACCACAAGCAUGUAGAAGGUGAGUCUA,apparent Kd,MS2 coat protein [1]; [5],11.5 nM
same,apparent Kd,MS2 coat protein [1]; [6],9.61 nM
AAAGGUUGAGGAUAUCAUCCUCCAAACAUGAGGAUCACCCAUGUUGAUCUUCACGUACGAUGAGAAGGCAACACCU,apparent Kd,MS2 coat protein [1]; [5],585 nM
same,apparent Kd,MS2 coat protein [1]; [6],683 nM
AACAGAAGACAGGAUAUUACUUAACCAGUAUUGUAAGAAGGGUCGACAUGAGGAUCACCCAUGUGAUCAUACUG,apparent Kd,MS2 coat protein [1]; [5],48.8 nM
same,apparent Kd,MS2 coat protein [1]; [6],47 nM
AACAGACGAGACGAUACCAGUCUCUUAGCGCACAUGAGGAUCACCCAUGUUGGCAAGCUCGACCCUUGGCAGCGUACCUUUGAUC,apparent Kd,MS2 coat protein [1]; [7],24.4 nM
same,apparent Kd,MS2 coat protein [1]; [8],14 nM
AACAGUAUUAUAGAUACCAGCAGGUCAUAAGACAUGAGGAUCACCCAUGUGAAUGAGGUAUGCCCUUGGCAGCUAUGAGGUCCUC,apparent Kd,MS2 coat protein [1]; [7],173 nM
same,apparent Kd,MS2 coat protein [1]; [8],128 nM
AAGGAGGAGCAAGGAUAUCAGUGUAUACGCCACAUGAGGAUCACCCAUGUCCGGAGCGAGAUUCCUGAGAAGGUGCCGCCUAGC,apparent Kd,MS2 coat protein [1]; [3],7.25 nM
same,apparent Kd,MS2 coat protein [1]; [4],6.47 nM
AAGUCGCAAGGAUAUACAGUAAGGGUUCGGAUGGGAAGCUUACAUGAGGAUCACCCAUGUAGAAGGUGCAUUCA,apparent Kd,MS2 coat protein [1]; [5],26.9 nM
same,apparent Kd,MS2 coat protein [1]; [6],31.4 nM
AAUCAACUUAGAGGAUAUAAGCUUAAAAUAGGGUUAGAAGGCUAUGGUACUAAUGAUCCGUCAACAUGAGGAUCACCCAUGUAG,apparent Kd,MS2 coat protein [1]; [5],45 nM
same,apparent Kd,MS2 coat protein [1]; [6],37.2 nM
AAUCGCCGUAAGAAGGCCACAUAAACAUGAGGAUCACCCAUGUACAGGCGACCUUUAUAUAAUGUGGAGGAUAUUAACUGCUUC,apparent Kd,MS2 coat protein [1]; [5],36.2 nM
same,apparent Kd,MS2 coat protein [1]; [6],90.5 nM
AAUUGUGCAGGAUAUUCACAGGUGAACAUGAGGAUCACCCAUGUAGCAUGAGGUGUAAUCGAAGAAGGGCAGGUCC,apparent Kd,MS2 coat protein [1]; [5],109 nM
same,apparent Kd,MS2 coat protein [1]; [6],72.8 nM
UUUAUGUCAGGAUAUGAGUAGUAGAACAAUAGUACUACUACUCAGAAGGGACAUGAGGAUCACCCAUGUGCCUC,apparent Kd,MS2 coat protein [2]; [5],35.2 nM
same,apparent Kd,MS2 coat protein [2]; [6],291 nM
UUUAUGUGAGGAUAUACGAAUAGUAAGUAAGUAUUACAGACGUAGAAGGCACAUGAGGAUCACCCAUGUGAACC,apparent Kd,MS2 coat protein [2]; [5],38.5 nM
same,apparent Kd,MS2 coat protein [2]; [6],78 nM
UUUAUUAGUUAGAAGGCUUGAUGAAUUACAAUGGACAUGAGGAUCACCCAUGUGUAUUCAUGUUAAGAGGAUAUAGUCAUAUAU,apparent Kd,MS2 coat protein [2]; [3],30.2 nM
same,apparent Kd,MS2 coat protein [2]; [4],20.2 nM
UUUAUUUAGGCAGGAUAUACAUGUAUAUAUAUUUCUUUAUAUCUUAUUACAUGAGGAUCACCCAUGUAGAAGGGCCUUCUUAUA,apparent Kd,MS2 coat protein [2]; [5],26.7 nM
same,apparent Kd,MS2 coat protein [2]; [6],30.6 nM
UUUAUUUUUACAGGAUAUCAUCUAUAUAACUCAUGCAAAUGUUUACAUGAGGAUCACCCAUGUUAUGAGAAGGGUAUUGAAACA,apparent Kd,MS2 coat protein [2]; [3],361 nM
same,apparent Kd,MS2 coat protein [2]; [4],216 nM
UUUCAGUCAGGAUAUCGUUAAUUUAAUUGUUUGUUUUAGUUCGAGAAGGGACAUGAGGAUCACCCAUGUACUUU,apparent Kd,MS2 coat protein [2]; [5],20 nM
same,apparent Kd,MS2 coat protein [2]; [6],20 nM
UUUCCACAUGAGGAUCACCCAUGUAAGGAUAUGUAGCGCGGGCUGGUGUCCGAGUGUUACAGAAGGUGCUGGCG,apparent Kd,MS2 coat protein [2]; [5],26.3 nM
same,apparent Kd,MS2 coat protein [2]; [6],33.7 nM
UUUCCCUGUGUGAGGAUAUACUUGUUUGGGUUUUUGUAGAAGGCACAUGAGGAUCACCCAUGUACUCUGUCCUG,apparent Kd,MS2 coat protein [2]; [5],25.3 nM
same,apparent Kd,MS2 coat protein [2]; [6],30.6 nM
UUUCCCUGUGUGAGGAUAUACUUGUUUGGGUUUUUGUAGAAGGCACAUGAGGAUCACCCAUGUACUCUGUCGUG,apparent Kd,MS2 coat protein [2]; [5],23.3 nM
same,apparent Kd,MS2 coat protein [2]; [6],55.8 nM
UUUCCGCGAGGAUAUGCGGGUUGUGCUUUUCAUUUUUUAUAACAUGAGGAUCACCCAUGUAGAAGGUGCUUCUU,apparent Kd,MS2 coat protein [2]; [5],186 nM
same,apparent Kd,MS2 coat protein [2]; [6],166 nM
UUUCGGUGGCUGGAGGAUAUCCUGGUUGUUACAUGAGGAUCACCCAUGUGCCGCGCGGUGCGCUGGGAGAAGGCCGGCGGCCCUU,apparent Kd,MS2 coat protein [2]; [3],37.7 nM
same,apparent Kd,MS2 coat protein [2]; [4],16.1 nM
UUUCUACAUGAGGAUCACCCAUGUCAACAAAGUCGAGGAUAUGGGCAUAUUAUCUUAUUUCCAGAAGGCGAUUUCU,apparent Kd,MS2 coat protein [2]; [3],145 nM
same,apparent Kd,MS2 coat protein [2]; [4],29.5 nM
UUUGCAUUCCGAGGAUAUUCAUAUAAUAAAUAAACAUGAGGAUCACCCAUGUGGCGAAAGCCUAGGGAGAAGGCGGUAUGCUUU,apparent Kd,MS2 coat protein [2]; [3],155 nM
same,apparent Kd,MS2 coat protein [2]; [4],26.8 nM
UUUGCAUUCCGAGGAUAUUCAUUUAAUGACUUCACAUGAGGAUCACCCAUGUGGCGAUAGCGCCGGGAGAAGGCGGUUUGCUUU,apparent Kd,MS2 coat protein [2]; [3],23.1 nM
same,apparent Kd,MS2 coat protein [2]; [4],25.7 nM
UUUGUCAUCGAGAAGGCCUCAACAUGAGGAUCACCCAUGUUGUAAUAUGGGAGGAUAUCGAUGAUACAGCUACGUUUCGUAGGG,apparent Kd,MS2 coat protein [2]; [3],18.1 nM
same,apparent Kd,MS2 coat protein [2]; [4],5.6 nM
UUUGUUUUGGUAGGAUAUACUUUUAUUUUCUCUUUCCUUACAUGAGGAUCACCCAUGUUUACAUUGUAGAAGGACCACUUUGUU,apparent Kd,MS2 coat protein [2]; [5],20.8 nM
same,apparent Kd,MS2 coat protein [2]; [6],18.8 nM
